Assay outcomes deposited in PubChem BioAssay by SRMLSC.
This excerpt belongs to a sample that is enriched for hits.
HUVEC inhibit: human endothelial cell proliferation inhibition; HUVEC proliferation, CellTiter-Glo luminescence, 72 h; active compounds read low; viability, % at 10 µM (by protocol); AID 648; hit rate 1.1% among 86,000;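 active = viability at or below 30%; inactive = viability above 30%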;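 note: 100% = median luminescence of DMSO-only cell control wells on each plate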
HCT116 PTEN-null: suppresses growth of cells with PTEN deletion | hit rate 1.2% among 140,000 | viability, % at 10 µM | HCT116 PTEN-null viability, CellTiter-Glo, 60 h; active compounds read low;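 active = viability at or below a set limit, 4 SD under the median of all tested compounds, cut at about 3.7% in these data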;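 note: PTEN knockout HCT116 line with beta catenin targeted HCT116 as companion control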
H69AR growth 86K: growth inhibitors of human H69AR lung tumor cells; H69AR lung tumor viability, ATP luminescence, 72 h; active compounds read low; viability, % at 10 µM; hit rate 6% among 85,000; AID 598;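 active = viability at or below 40%; inactive = viability above 40%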;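 note: multidrug resistant small cell line overexpressing MRP-1 efflux transporter; 100% = mean luminescence of untreated control wells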
Lung fibro prol: blocks proliferation of human lung fibroblasts; LL 47 human lung fibroblast viability, ATP luminescence; active compounds read low; viability, % at 10 µM; hit rate 1.1% among 85,000;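 active = viability at or below 50% in the single dose screen; inactive = viability above 50%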;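 note: compound exposure lasted 72 h before the ATP readout; 100% = median luminescence of untreated cell-only wells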
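Test system: LL 47 human lung fibroblasts; Quantity: 1,150 cells/well; Buffer or medium: IMEM plus 15% FBS; Dosing: tenfold compound dosing solution, DMSO at 0.1%; Timing: overnight cell rest, 72 h compound treatment at 37 °C; Detection: ATP-based CellTiter-Glo luminescent readout; Read-out basis: viability percentage against median untreated-cell control; Controls: cell-only wells, no compound.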
bCat KO growth: beta-catenin-lacking colon tumor cell growth suppression. HCT116 beta-catenin knockout viability, CellTiter-Glo, 60 h; active compounds read low. AID 818. viability, % at 10 µM. hit rate 1.5% among 140,000;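 active = viability at or under a set limit, the compound median less 4 SD, cut at about 6% in these data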;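 note: 0% = Hyamine 1622 control at 20 µM and 100% = untreated cell control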
* marks the source's active call; other numbers are inactive results.

Results for CC(=O)OCC1O[C@@H](O[C@@H]2C[C@H]3C(C)(C)[C@H](OC(C)=O)CC[C@]3(C)[C@H]3CC[C@]45C[C@]4(CC[C@H]5[C@@H](C)C[C@@H](O)[C@H](O)C(C)(C)O)[C@@]32C)[C@H](O)[C@@H](O)[C@@H]1O (some centres not stated) ?
HCT116 PTEN-null: 1.0*; bCat KO growth: 1.1*

Results for CC(=O)NC1=NN(C(C)=O)C(C)(c2cccs2)S1 (configuration not stated) ?
HUVEC inhibit: 76; HCT116 PTEN-null: 22; H69AR growth 86K: 28*; Lung fibro prol: 57; bCat KO growth: 18

Results for CCOC(=O)CSC1=C(C#N)C(=O)NC(c2ccc(OC)c(OC)c2)S1 (configuration not stated) ?
HUVEC inhibit: 73; HCT116 PTEN-null: 99; H69AR growth 86K: 6.6*; Lung fibro prol: 77; bCat KO growth: 98

Results for CCOC(=O)c1c(NC(=O)CSC(=S)N2CCOCC2)sc(C)c1C ?
HCT116 PTEN-null: 94; bCat KO growth: 89

What do the screens show for `Cc1c(O)c(=O)ccn1C`?
HCT116 PTEN-null: 106; bCat KO growth: 93

How did CC(C)Oc1ccc(C(=O)Nc2ccccc2N2CCCC2)cc1 do in these assays?
HUVEC inhibit: 111; HCT116 PTEN-null: 101; H69AR growth 86K: 32*; Lung fibro prol: 88; bCat KO growth: 96

Results for CCSc1nnc(-c2ccccc2N=Cc2c(C)[nH]n(-c3ccccc3)c2=O)c(=O)[nH]1 ?
HCT116 PTEN-null: 98; bCat KO growth: 85

Results for Cc1ccc2[nH]cc(C(=O)CN3CCN(C)CC3)c2c1 ?
HUVEC inhibit: 103; HCT116 PTEN-null: 98; H69AR growth 86K: 84; Lung fibro prol: 105; bCat KO growth: 80

How did Cc1cc2ncn(/N=C/c3ccc([N+](=O)[O-])o3)c2cc1C do in these assays?
HCT116 PTEN-null: 1.6*; bCat KO growth: 2.5*

What do the screens show for `Cc1ccc(C(=O)/C=C/c2ccccc2)o1`?
HCT116 PTEN-null: 10; bCat KO growth: 5.9*

What do the screens show for `Cn1c(=O)c(C(=O)Nc2cccnc2)c(O)c2ccccc21`?
HUVEC inhibit: 44; H69AR growth 86K: 12*; Lung fibro prol: 78

How did Cc1cccc(C)c1OCC(=O)Nc1cccc(-c2nnc(-c3ccccc3)o2)c1 do in these assays?
HCT116 PTEN-null: 43; bCat KO growth: 63

How did COc1cccc(NC(=O)CCSc2ccc(C)cc2)c1 do in these assays?
HCT116 PTEN-null: 104; bCat KO growth: 99

Results for Cc1nc(N2CCC3(CC2)OCCO3)c2nnn(Cc3ccccc3F)c2n1 ?
HUVEC inhibit: 113; HCT116 PTEN-null: 82; H69AR growth 86K: 35*; Lung fibro prol: 96; bCat KO growth: 82

How did CC(C)(/C=N/O)/[N+]([O-])=C/C=[N+](\[O-])C(C)(C)/C=N/O do in these assays?
HUVEC inhibit: 96; HCT116 PTEN-null: 101; H69AR growth 86K: 89; Lung fibro prol: 92; bCat KO growth: 99

Results for Cc1cc(NC(=O)c2cncc(Br)c2)n(-c2ccccn2)n1 ?
HUVEC inhibit: 85; HCT116 PTEN-null: 85; H69AR growth 86K: 37*; Lung fibro prol: 99; bCat KO growth: 103

What do the screens show for `C=CCn1c(=N)c(C(=O)NCCCOC)cc2c(=O)n3cccc(C)c3nc21`?
HUVEC inhibit: 95; HCT116 PTEN-null: 78; H69AR growth 86K: 79; Lung fibro prol: 104; bCat KO growth: 81

Results for Cc1ccc(C(C#N)c2ccc3c(C(F)(F)F)cc(C(F)(F)F)nc3n2)cc1 (configuration not stated) ?
HUVEC inhibit: 62; HCT116 PTEN-null: 20; H69AR growth 86K: 24*; Lung fibro prol: 75; bCat KO growth: 28

What do the screens show for `O=C(NCc1ccccn1)c1c(O)c2cccc3c2n(c1=O)CC3`?
HUVEC inhibit: 89; HCT116 PTEN-null: 0.6*; H69AR growth 86K: 89; Lung fibro prol: 104; bCat KO growth: 0.9*

What do the screens show for `CCOC(=O)C(C)Sc1nc2c(cnn2-c2ccc(C)cc2)c(=O)[nH]1` (configuration not stated)?
HUVEC inhibit: 58; HCT116 PTEN-null: 61; H69AR growth 86K: 19*; Lung fibro prol: 90; bCat KO growth: 70

What do the screens show for `Cc1cccc2sc(NNC(=O)C3COc4ccccc4O3)nc12` (configuration not stated)?
HCT116 PTEN-null: 0.5*; bCat KO growth: 1.2*

How did CCOC(=O)C(C(=O)Nc1ccc(C)cc1)C1CCCCC1 (configuration not stated) do in these assays?
HUVEC inhibit: 80; HCT116 PTEN-null: 75; H69AR growth 86K: 23*; Lung fibro prol: 89; bCat KO growth: 87

Results for COc1cc(CNc2ccc(C)c(C)c2)cc(OC)c1OC ?
HUVEC inhibit: 56; HCT116 PTEN-null: 26; H69AR growth 86K: 19*; bCat KO growth: 17

Results for O=C(COc1ccc(S(=O)(=O)N2CCOCC2)cc1)Nc1ccc(Cl)c(C(F)(F)F)c1 ?
HUVEC inhibit: 52; HCT116 PTEN-null: 28; H69AR growth 86K: 25*; Lung fibro prol: 59; bCat KO growth: 38

Results for COc1ccc(NC(=S)NNC(=O)c2nnn(-c3ccccc3)c2C)cc1 ?
HCT116 PTEN-null: 96; bCat KO growth: 107

Results for Cn1c(C(=O)OC(C(=O)NCc2ccco2)c2ccncc2)cc2sccc21 (configuration not stated) ?
HUVEC inhibit: 77; HCT116 PTEN-null: 100; H69AR growth 86K: 94; Lung fibro prol: 99; bCat KO growth: 97

Results for COc1ccccc1-c1cc(C(F)(F)F)nc(S(=O)(=O)CCCC(=O)Nc2cc(C)on2)n1 ?
HCT116 PTEN-null: 2.0*; bCat KO growth: 4.0*

Results for O=C(COc1ccc(/C=N/NC(=O)c2cc3ccccc3o2)cc1Cl)Nc1ccccc1 ?
HCT116 PTEN-null: 1.5*; bCat KO growth: 2.8*

Results for CC(C)(C)c1ccc(OCC(=O)N/N=C/c2ccsc2)cc1 ?
HCT116 PTEN-null: 110; bCat KO growth: 101

How did COc1ccc(OC)c(-n2nnnc2SCC(=O)Nc2nc(C)c(C)s2)c1 do in these assays?
HUVEC inhibit: 78; HCT116 PTEN-null: 72; H69AR growth 86K: 20*; Lung fibro prol: 97; bCat KO growth: 76

Results for N#C/C(=C\c1ccc(-c2ccc([N+](=O)[O-])cc2Br)o1)C(=O)N1CCN(c2ccccc2)CC1 ?
HCT116 PTEN-null: 78; bCat KO growth: 82

Results for CCOc1ccc(Br)cc1/C(C)=N\NC1=NCCN1 ?
HUVEC inhibit: 58; HCT116 PTEN-null: 15; H69AR growth 86K: 18*; Lung fibro prol: 52; bCat KO growth: 14

Results for COc1ccc(-n2c(SCc3nnc(-c4ccccc4)o3)nnc2-c2ccccc2)cc1 ?
HUVEC inhibit: 66; HCT116 PTEN-null: 91; H69AR growth 86K: 84; Lung fibro prol: 82; bCat KO growth: 86

Results for COc1ccc(N2CCN(C(=O)C3(C)CC3(Cl)Cl)CC2)cc1 (configuration not stated) ?
HCT116 PTEN-null: 87; bCat KO growth: 93

Results for COc1cc(C)c(CNc2cccc(C)c2)cc1C ?
HUVEC inhibit: 104; HCT116 PTEN-null: 89; H69AR growth 86K: 113; Lung fibro prol: 101; bCat KO growth: 102

What do the screens show for `Cc1ccc(C)c(OCC(O)CN2CCN(CCN3C(=O)c4cccc5cccc(c45)C3=O)CC2)c1` (configuration not stated)?
HCT116 PTEN-null: 1.2*; bCat KO growth: 1.1*
